Source: PubChem
This is a sample that favours compounds with a hit; in the whole collection about 3.5% have one here.
Ecoli rRNA inh: selective bacterial rRNA inhibition in E. coli; E. coli WT GFP vs humanized-ribosome RFP mutants, fluorescence, 24 h; active compounds read low; DMSO median 0, no signal -100; GFP signal change (wild-type ribosome), % (no concentration beside the values); 350,000 compounds, 1.6% hits;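 active means significant combined selectivity score with lowered wild-type GFP, culture density cut under 30%, mutant RFP and density less affected; inactive means any of these conditions unmet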
PGC1a acetyl inh: lowers PGC1a acetylation signal in U2OS cells; AlphaScreen anti-acetyl-lysine; with virally co-expressed GCN5 acetyltransferase; inhibition, % at 15.6 µM; AID 651687; 350,000 compounds, 0.17% hits;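 active means every replicate shows inhibition of at least 40%; inconclusive means mean inhibition at least 40% but some replicate below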
HIV Env fusion: blocks HIV Env-driven cell-cell fusion | AID 651610 | HeLa-JRFL Env/CEM21 cell fusion, luciferase | inhibition, % at 12.3 µM | 360,000 compounds, 1.1% hits;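 active means mean replicate inhibition score of at least 50 and every replicate individually at or above 50; inconclusive means only one of the two criteria met; inactive means mean below 50 and not all replicates reaching 50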
DENV2 CPE rescue: inhibitors of DENV2 cytopathic effect; DENV2-infected cells, cytopathic effect rescue, plate reader; CPE inhibition, % at 9.99 µM; AID 651640; 350,000 compounds, 1.7% hits; in the data active means CPE inhibition above about 20%, passing the limit was not always enough; inconclusive means no clear call, values can overlap the other calls; tested in BHK-21 cells
FN deposit inh: fibronectin deposition inhibition | AH1F fibroblasts, Alexa488-fibronectin deposition fluorescence, overnight | inhibition, % at 12.6 µM | 350,000 compounds, 0.086% hits | AID 743247;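 active means mean inhibition across replicates of 30% or more, regardless of how many single replicates reach that level; inconclusive means mean under 30% yet at least half of replicates reach 30%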
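Measured by – fluorescence 485/525 nm · System – AH1F fibroblast monolayer, labelled fibronectin deposition · Amount – 10000 cells per well · Buffer or medium – serum-reduced DMEM (2% serum) · Doses – single dose, pinned · Also added – fluorescent fibronectin at 24 nM final · Schedule – 1 h cell attachment, overnight exposure to compound and label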
PglD inh: blocks C. jejuni PglD acetyltransferase activity. 360,000 compounds, 0.098% hits. purified PglD enzyme, DTNB colorimetric CoA detection. AID 602405. inhibition, % at 12.5 µM; in the data active means inhibition above about 16%, passing the limit was not always enough; inconclusive means no clear call, values can overlap the other calls
AID977621: wild-type E. coli growth inhibition versus H69 humanized strain – H69 mutant RFP, wild-type GFP, cherry-pick, dose response | shares compounds with Ecoli rRNA inh | fluorescence, 24 h | activity change, negative = inhibition at 50 µM | 1,900 tested, under 10 active | AID 977621;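 active means Wild-type ribosome reporter drop at least double the humanized mutant ribosome reporter drop, growth loss under a set limit; inconclusive means no clear call, values can overlap the other calls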;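 further: wild-type GFP and H69 mutant RFP strains grown together 50/50 in each well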
AID977628: E. coli growth inhibition, wild-type GFP versus h24 humanized RFP strain, dose response, h24 mutant RFP vs wild-type GFP, cherry-pick; activity change, negative = inhibition at 50 µM; shares compounds with Ecoli rRNA inh; 1,900 tested, under 10 active; AID 977628; E. coli WT GFP strain growth, fluorescence, 24 h;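 active means compound lowering the normal-ribosome reporter at least twice as much as the humanized-ribosome reporter, growth loss under a set limit; inconclusive means no clear call, values can overlap the other calls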;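 further: wild-type GFP and h24 humanized RFP strains co-cultured 1 to 1 per well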
A number is an active result; – = inactive; ? = inconclusive; · = no result given; ! = a repeat was not active.

SMILES	Ecoli rRNA inh	PGC1a acetyl inh	HIV Env fusion	DENV2 CPE rescue	FN deposit inh	PglD inh	AID977621	AID977628
N#Cc1ccc(-c2ccc3c(c2)[C@H]2[C@H](CCN2S(=O)(=O)c2cccc(F)c2)[C@@H](CO)N3)cc1	–	–	·	–	–	–	·	·
COc1cc(CN2[C@@H]3CNC[C@H]2C3c2ccc(-c3cccnc3)cc2)cc(OC)c1 (some centres undefined)	–	–	·	–	–	·	·	·
CCC(=O)Nc1ccc2c(c1)C(=O)N(C)[C@@H]1CC[C@@H](CC(=O)N[C@H](C)c3ccccc3)O[C@H]1CO2	–	–	–	–	–	–	·	·
CCc1ccc(C(=O)Nc2cccnc2Oc2ccc(Cl)cc2)cc1	-21	87	–	–	–	·	–	·
C[C@H](CO)N1C[C@H](C)[C@H](CN(C)C)OCCCC[C@H](C)Oc2ccc(NC(=O)Nc3cccc4ccccc34)cc2C1=O	–	–	–	–	·	–	–	?
C[C@H]1CN([C@@H](C)CO)C(=O)c2cccc(NC(=O)Nc3ccc4c(c3)OCO4)c2O[C@@H]1CN(C)S(=O)(=O)c1cccs1	–	–	·	–	·	–	·	·
COc1cccc(NC(=O)C(C)SCc2ccccc2)c1 (centres undefined)	-25	·	–	–	–	·	–	–
CSCCC1NC(=O)N(C(C)C(=O)Nc2cc(Cl)cc(Cl)c2)C1=O (centres undefined)	-21.4	–	–	–	–	–	–	–
Cc1ccc(S(=O)(=O)N(C)C[C@@H]2OCCCC[C@H](C)Oc3ccc(NC(=O)Nc4ccc5c(c4)OCO5)cc3C(=O)N([C@H](C)CO)C[C@H]2C)cc1	–	–	–	–	–	–	·	·
Clc1ccc2nc(CN3CCCc4ccccc43)cn2c1	-20!	–	·	–	·	–	–	·
O=C(Nc1ccn(Cc2ccc(Cl)cc2)n1)c1ccccc1	-24.5	–	–	·	–	–	–	–
Cc1nn(CC(O)COc2ccc3c(c2)CCC3)c(C)c1Br (centres undefined)	·	–	–	·	–	–	·	·
C[C@H](CO)N1C[C@H](C)[C@H](CN(C)Cc2ccc3c(c2)OCO3)Oc2c(NS(=O)(=O)c3ccc(F)cc3)cccc2C1=O	–	–	·	–	·	–	·	·
O=[N+]([O-])c1ccc2nc(-c3ccccc3[N+](=O)[O-])[nH]c2c1	-27.6	·	–	–	–	·	·	–
COc1ccc(NC(=S)NC(NC(=O)/C=C/c2ccccc2)C(Cl)(Cl)Cl)cc1 (centres undefined)	·	–	–	·	·	–	·	·
O=C(C[C@@H]1CC[C@@H]2[C@H](COC[C@H](O)CN2C(=O)Nc2ccc(Cl)cc2)O1)NCc1ccncn1	-22.1	–	·	–	–	–	–	?
C(=C\c1ccc(C2[C@H]3CNC[C@@H]2N3Cc2nccs2)cc1)/c1ccccc1 (some centres undefined)	-21!	·	·	–	–	·	·	?
Cc1cc(C)cc(NC(=O)COC(=O)CC2CCCC2)c1	-19.2	–	–	–	–	–	–	–
O=C(NCCc1ccccn1)c1cccc(S(=O)(=O)N2CCc3ccccc32)c1	-18.1	–	–	–	·	–	·	?
CC1CCCN(C(=O)C(C)Nc2cc(Cl)ccc2N2CCOCC2)C1 (centres undefined)	-29.1	·	–	–	–	·	?	·
CN1C(=O)c2cc(NC(=O)c3cccc(F)c3)ccc2OC[C@H]2O[C@@H](CC(=O)NCC3CCCCC3)CC[C@@H]21	-25.1!	·	–	–	–	–	–	–
COc1ccccc1CNC(=O)C[C@@H]1CC[C@@H]2[C@H](COC[C@H](O)CN2C(=O)Nc2ccccc2)O1	–	–	·	–	–	–	·	·
O=C(N[C@H]1CC[C@H](CCNS(=O)(=O)c2ccc(F)cc2)O[C@H]1CO)C1CCOCC1	–	–	–	–	·	–	·	·
Cc1ccc(-c2nc3c(Br)cc(C)cn3c2Cc2cccc(Cl)c2)cc1	–	·	–	–	–	·	·	·
CC(=O)N1[C@H](CO)[C@H](c2ccccc2)[C@@H]1CN(C)S(=O)(=O)c1ccccc1	–	–	·	–	–	–	·	·
CC(C)NC(=O)N(C)C[C@H]1OCCCC[C@@H](C)Oc2ccc(NC(=O)Nc3cccc4ccccc34)cc2C(=O)N([C@@H](C)CO)C[C@H]1C	-31	–	–	–	–	–	·	?
Cc1cc(C(C)(C)C)oc1C(=O)N(CC(=O)NC1CCCC1)c1c(C)cccc1C	-25.4	–	·	–	·	·	·	–
C[C@@H]1CCCCO[C@@H](CN(C)C)[C@@H](C)CN([C@H](C)CO)C(=O)c2cc(NC(=O)Nc3cccc4ccccc34)ccc2O1	–	–	–	–	·	–	–	?
CC(C)(C)CC(=O)Nc1ccccc1N1CCN(c2ccccc2)CC1	-19	–	–	–	–	·	–	–
Cc1ccc2c(c1C)OC(=O)CC2c1ccccc1 (centres undefined)	-27.3	·	–	–	–	–	·	?
